Reference: publication PMC9290503 (British Journal of Clinical Pharmacology, 2021)

Legend:
[1] = Study 1003 SRD cohort plasma pharmacokinetics; type: in vivo, human; details: fasted
Outline: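 Healthy women received a single oral 120 mg dose, then 160 mg after a washout of at least 14 days (placebo-controlled). Plasma was sampled pre-dose and at 0.25–72 h. Free base was measured by validated UPLC–MS/MS after protein precipitation (calibration 0.5–1000 ng mL−1). Noncompartmental parameters used actual sampling times, with values below LLOQ set to zero.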

[2] = Safety and tolerability, Study 1003; type: in vivo, human
Outline: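 Healthy women received placebo or test compound once daily for 10 days (20–160 mg, double-blind), including one 20 mg cohort of four Japanese women. Monitored AEs, physical and neurological exams, vital signs, flagged clinical labs, pregnancy and 12-lead ECG. TEAEs counted from first dose to 30 days after the last dose. Follow-up to day 70 (±2).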

[3] = preliminary toxicology studies in animals; no reference given; cited from earlier work
[4] = system: human LSD1; details: targets the catalytic FAD in the LSD1 active site; no reference given; cited from earlier work
[5] = 20 mg q.d. 10 days, Japanese (n = 3)
[6] = 20 mg q.d. 10 days, non‐Japanese (n = 6)
[7] = 60 mg q.d. 10 days, non‐Japanese (n = 6)
[8] = 160 mg q.d. 10 days, non‐Japanese (n = 3)
[9] = MRD, TAK‐418 all participants (n = 18)

## Cl.O=C(NC1CCOCC1)c1csc([C@@H]2C[C@H]2NCC2CC2)c1 [TAK‐418]
[1]; single oral dose 120 mg
  AUC0–24, mean (CV%): 3737.2 (19.9) h*ng mL^−1
  AUC0–∞, mean (CV%): 3828.3 (20.6) h*ng mL^−1
  C max, mean (CV%): 727.8 (20.0) ng mL^−1
  t max, median (range): 1.50 (1.00–1.50) h
  t ½z, mean (CV%): 5.188 (9.9) h
[1]; single oral dose 160 mg
  AUC0–24, mean (CV%): 4350.0 (31.0) h*ng mL^−1
  AUC0–∞, mean (CV%): 4466.8 (31.7) h*ng mL^−1
  C max, mean (CV%): 796.3 (36.2) ng mL^−1
  t max, median (range): 1.25 (1.00–2.00) h
  t ½z, mean (CV%): 4.847 (14.1) h
[2]; [5]
  Participants with any TEAE: 1 (33.3) Number (%) of participants
  TEAE Arthropod bite: 0 Number (%) of participants
  TEAE Constipation: 0 Number (%) of participants
  TEAE Decreased appetite: 0 Number (%) of participants
  TEAE Diarrhoea: 0 Number (%) of participants
  TEAE Dizziness: 0 Number (%) of participants
  TEAE Dry mouth: 0 Number (%) of participants
  TEAE Headache: 0 Number (%) of participants
  TEAE Myalgia: 0 Number (%) of participants
  TEAE Nausea: 0 Number (%) of participants
  TEAE Somnolence: 0 Number (%) of participants
  TEAE Vomiting: 0 Number (%) of participants
[2]; [6]
  Participants with any TEAE: 5 (83.3) Number (%) of participants
  TEAE Arthropod bite: 1 (16.7) Number (%) of participants
  TEAE Constipation: 0 Number (%) of participants
  TEAE Decreased appetite: 2 (33.3) Number (%) of participants
  TEAE Diarrhoea: 0 Number (%) of participants
  TEAE Dizziness: 1 (16.7) Number (%) of participants
  TEAE Dry mouth: 0 Number (%) of participants
  TEAE Headache: 4 (66.7) Number (%) of participants
  TEAE Myalgia: 0 Number (%) of participants
  TEAE Nausea: 0 Number (%) of participants
  TEAE Somnolence: 2 (33.3) Number (%) of participants
  TEAE Vomiting: 0 Number (%) of participants
[2]; [7]
  Participants with any TEAE: 6 (100.0) Number (%) of participants
  TEAE Arthropod bite: 1 (16.7) Number (%) of participants
  TEAE Decreased appetite: 1 (16.7) Number (%) of participants
  TEAE Diarrhoea: 1 (16.7) Number (%) of participants
  TEAE Dizziness: 1 (16.7) Number (%) of participants
  TEAE Dry mouth: 1 (16.7) Number (%) of participants
  TEAE Headache: 5 (83.3) Number (%) of participants
  TEAE Myalgia: 2 (33.3) Number (%) of participants
  TEAE Nausea: 4 (66.7) Number (%) of participants
  TEAE Somnolence: 1 (16.7) Number (%) of participants
  TEAE Vomiting: 3 (50.0) Number (%) of participants
[2]; [8]
  Participants with any TEAE: 3 (100.0) Number (%) of participants
  TEAE Arthropod bite: 0 Number (%) of participants
  TEAE Constipation: 0 Number (%) of participants
  TEAE Decreased appetite: 0 Number (%) of participants
  TEAE Diarrhoea: 2 (66.7) Number (%) of participants
  TEAE Dizziness: 0 Number (%) of participants
  TEAE Dry mouth: 2 (66.7) Number (%) of participants
  TEAE Headache: 0 Number (%) of participants
  TEAE Myalgia: 0 Number (%) of participants
  TEAE Nausea: 0 Number (%) of participants
  TEAE Somnolence: 0 Number (%) of participants
  TEAE Vomiting: 0 Number (%) of participants
[2]; MRD cohorts
  laboratory test parameters: No notably abnormal laboratory test parameters
[2]; MRD cohorts (20, 60 or 160 mg q.d.), 15 participants
  participants experiencing TEAEs: 83%
[2]; MRD cohorts, five individuals
  treatment‐related headache: 28%
[2]; MRD cohorts, five participants
  participants with moderate TEAEs: 28%
[2]; MRD cohorts, n = 3
  decreased appetite: 17%
  diarrhoea: 17%
  dry mouth: 17%
  somnolence: 17%
  vomiting: 17%
[2]; MRD cohorts, n = 4
  nausea: 22%
[2]; MRD cohorts, n = 9
  headache: 50%
[2]; MRD cohorts, nine participants
  participants with mild TEAEs: 50%
[2]; MRD cohorts, one participant (headache, 60 mg)
  participants with severe TEAEs: 6%
[2]; MRD cohorts, three individuals
  treatment‐related dry mouth: 17%
[2]; MRD cohorts, twelve participants, all mild
  participants with treatment‐related TEAEs: 67%
[2]; [9]
  Participants with any TEAE: 15 (83.3) Number (%) of participants
  TEAE Arthropod bite: 2 (11.1) Number (%) of participants
  TEAE Constipation: 2 (11.1) Number (%) of participants
  TEAE Decreased appetite: 3 (16.7) Number (%) of participants
  TEAE Diarrhoea: 3 (16.7) Number (%) of participants
  TEAE Dizziness: 2 (11.1) Number (%) of participants
  TEAE Dry mouth: 3 (16.7) Number (%) of participants
  TEAE Headache: 9 (50.0) Number (%) of participants
  TEAE Myalgia: 2 (11.1) Number (%) of participants
  TEAE Nausea: 4 (22.2) Number (%) of participants
  TEAE Somnolence: 3 (16.7) Number (%) of participants
  TEAE Vomiting: 3 (16.7) Number (%) of participants
[2]; SRD 120/160 mg cohort
  treatment‐related TEAEs: Two participants had TEAEs considered to be related to treatment, which were mild in intensity
[2]; SRD 120/160 mg cohort, n = 2
  dizziness: 25%
  headache: 25%
[2]; SRD 120/160 mg cohort, one person
  participants with moderate TEAEs: 13%
[2]; SRD 120/160 mg cohort, three women
  participants with mild TEAEs: 38%
[2]; SRD cohort, 160 mg, Day 30, one participant (13%), more than three times the upper limit of normal
  gamma glutamyl transferase level reached: 315 U/L
[2]; Study 1003
  SAEs, suicidal ideation/behaviour, deaths: no SAEs, suicidal ideation/behaviour or deaths were reported
[2]; current study
  thrombocytopenia AEs: no thrombocytopenia AEs were observed
[2]; daily dosing up to 160 mg
  tolerability: well tolerated
[2]; with TAK‐418 20 mg
  Japanese participants experiencing TEAEs: 33.3%
  non‐Japanese participants experiencing TEAEs: 83%
[3]
  toxicology findings: testicular findings in a single species
[4]
  inhibition of LSD1 activity: irreversibly inhibits the activity of human LSD1
